Test results as given in ChEMBL document CHEMBL2417493, “Novel cycloalkylthiophene-imine derivatives bearing benzothiazole scaffold: synthesis, characterization and antiviral activity evaluation” (Bioorg Med Chem Lett, 2013).
In brackets after ≈: the same amount, converted by molar mass. Activity calls are given as the source filed them. No cut-off for these calls is given here.

Columns and labels:
Influenza A virus [1] = assay: Antiviral activity against influenza A virus H1N1 infected in dog MDCK cells assessed as inhibition of virus-induced cytopathogenicity at 32 ug/ml after 48 hrs by crystal violet staining method; assay type: functional, organism-based
How it was run: (§1)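 Single-concentration screen with these pairings: RD/EV71, HepG2/CVB5, HeLa/ADV7, MDCK/H1N1. Cells were infected and kept 48 h in the presence of compound at one fixed concentration; some EV71 tests used the lower level. Inhibition of virus proliferation was read by crystal violet staining.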

unidentified adenovirus [2] = assay: Antiviral activity against Adenovirus type 7 infected in human HeLa cells assessed as inhibition of virus-induced cytopathogenicity at 32 ug/ml after 48 hrs by crystal violet staining method; assay type: functional; how it was run: as §1
Coxsackievirus B5 [3] = assay: Antiviral activity against Coxsackievirus B5 infected in human HepG2 cells assessed as inhibition of virus-induced cytopathogenicity at 32 ug/ml after 48 hrs by crystal violet staining method; assay type: functional; how it was run: as §1
Enterovirus [4] = assay: Antiviral activity against Enterovirus 71 infected in human rhabdomyosarcoma cells assessed as inhibition of virus-induced cytopathogenicity at 32 ug/ml after 48 hrs by crystal violet staining method; assay type: functional; how it was run: as §1
Influenza A virus [5] = assay: Antiviral activity against influenza A virus H1N1 infected in dog MDCK cells assessed as inhibition of virus-induced cytopathogenicity after 48 hrs by crystal violet staining method; assay type: functional, organism-based
How it was run: (§2)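 Virus–cell pairings were EV71 in RD, CVB5 in HepG2, ADV7 in HeLa and influenza A H1N1 in MDCK. Compounds were added […], and total infectivity was read by crystal violet staining. EC50 is the concentration reducing viral replication by 50%. Values are mean SD of three independent experiments.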

unidentified adenovirus [6] = assay: Antiviral activity against Adenovirus type 7 infected in human HeLa cells assessed as inhibition of virus-induced cytopathogenicity after 48 hrs by crystal violet staining method; assay type: functional, organism-based; how it was run: as §2
[7] = Cytotoxicity against human HeLa cells after 72 hrs by MTT assay; assay type: cell-based
How it was run: (§3)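 MTT assay on RD (rhabdomyosarcoma), HepG2 and HeLa cell lines. CC50 is the concentration that cut cell viability by 50% relative to 0.1% DMSO-treated mock-control cells. Values are mean and SD of three independent experiments.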

Coxsackievirus B5 [8] = assay: Antiviral activity against Coxsackievirus B5 infected in human HepG2 cells assessed as inhibition of virus-induced cytopathogenicity after 48 hrs by crystal violet staining method; assay type: functional, organism-based; how it was run: as §2
[9] = Cytotoxicity against human HepG2 cells after 72 hrs by MTT assay; assay type: cell-based; how it was run: as §3
Enterovirus [10] = assay: Antiviral activity against Enterovirus 71 infected in human rhabdomyosarcoma cells assessed as inhibition of virus-induced cytopathogenicity after 48 hrs by crystal violet staining method; assay type: functional, organism-based; how it was run: as §2
[11] = Cytotoxicity against human rhabdomyosarcoma cells after 72 hrs by MTT assay; assay type: cell-based, Rhabdomyosarcoma cell; how it was run: as §3

SMILES: Clc1ccccc1/C=N/c1sc2c(c1-c1nc3ccccc3s1)CCC2
- inhibition (Influenza A virus [1]): Active
- inhibition (unidentified adenovirus [2]): Active
- inhibition (Coxsackievirus B5 [3]): Active
- inhibition (Enterovirus [4]): Active
- inhibition (INH) (Influenza A virus [5]): <50%
- inhibition (INH) (unidentified adenovirus [6]): <50%
- CC50 at 72 h [7]: 138 µg/mL (≈ 350 µM)
- inhibition (INH) (Coxsackievirus B5 [8]): <50%
- CC50 at 72 h [9]: 180 µg/mL (≈ 456 µM)
- inhibition (INH) (Enterovirus [10]): <50%
- CC50 at 72 h [11]: 123 µg/mL (≈ 312 µM)

SMILES: COc1cc(/C=N/c2sc3c(c2-c2nc4ccccc4s2)CCCC3)cc(OC)c1OC
- inhibition (Influenza A virus [1]): Active
- inhibition (unidentified adenovirus [2]): Active
- inhibition (Coxsackievirus B5 [3]): Active
- inhibition (Enterovirus [4]): Active
- inhibition (INH) (Influenza A virus [5]): <50%
- inhibition (INH) (unidentified adenovirus [6]): <50%
- CC50 at 72 h [7]: 448 µg/mL (≈ 963 µM)
- inhibition (INH) (Coxsackievirus B5 [8]): <50%
- CC50 at 72 h [9]: 301 µg/mL (≈ 648 µM)
- inhibition (INH) (Enterovirus [10]): <50%
- CC50 at 72 h [11]: 381 µg/mL (≈ 821 µM)

SMILES: Clc1ccc(/C=N/c2sc3c(c2-c2nc4ccccc4s2)CCCC3)cc1
- inhibition (Influenza A virus [1]): Active
- inhibition (unidentified adenovirus [2]): Active
- inhibition (Coxsackievirus B5 [3]): Active
- inhibition (Enterovirus [4]): Active
- inhibition (INH) (Influenza A virus [5]): <50%
- inhibition (INH) (unidentified adenovirus [6]): <50%
- CC50 at 72 h [7]: 431 µg/mL (≈ 1050 µM)
- inhibition (INH) (Coxsackievirus B5 [8]): <50%
- CC50 at 72 h [9]: 397 µg/mL (≈ 970 µM)
- inhibition (INH) (Enterovirus [10]): <50%
- CC50 at 72 h [11]: 367 µg/mL (≈ 898 µM)

SMILES: Clc1ccc(/C=N/c2sc3c(c2-c2nc4ccccc4s2)CCCC3)c(Cl)c1
- inhibition (Influenza A virus [1]): Active
- inhibition (unidentified adenovirus [2]): Active
- inhibition (Coxsackievirus B5 [3]): Active
- inhibition (Enterovirus [4]): Active
- inhibition (INH) (Influenza A virus [5]): <50%
- inhibition (INH) (unidentified adenovirus [6]): <50%
- CC50 at 72 h [7]: 542 µg/mL (≈ 1220 µM)
- inhibition (INH) (Coxsackievirus B5 [8]): <50%
- CC50 at 72 h [9]: 384 µg/mL (≈ 865 µM)
- inhibition (INH) (Enterovirus [10]): <50%
- CC50 at 72 h [11]: 56.6 µg/mL (≈ 128 µM)

SMILES: Clc1ccc2sc(-c3c(/N=C/C=C/c4ccccc4)sc4c3CCC4)nc2c1
- inhibition (Influenza A virus [1]): Active
- inhibition (unidentified adenovirus [2]): Active
- inhibition (Coxsackievirus B5 [3]): Active
- inhibition (Enterovirus [4]): Active
- inhibition (INH) (Influenza A virus [5]): <50%
- inhibition (INH) (unidentified adenovirus [6]): <50%
- CC50 at 72 h [7]: 200 µg/mL (≈ 476 µM)
- inhibition (INH) (Coxsackievirus B5 [8]): <50%
- CC50 at 72 h [9]: 14.9 µg/mL (≈ 35.4 µM)
- inhibition (INH) (Enterovirus [10]): <50%
- CC50 at 72 h [11]: 122 µg/mL (≈ 291 µM)

SMILES: Clc1ccccc1/C=N/c1sc2c(c1-c1nc3ccccc3s1)CCCC2
- inhibition (Influenza A virus [1]): Active
- inhibition (unidentified adenovirus [2]): Active
- inhibition (Coxsackievirus B5 [3]): Active
- inhibition (Enterovirus [4]): Active
- inhibition (INH) (Influenza A virus [5]): <50%
- inhibition (INH) (unidentified adenovirus [6]): <50%
- CC50 at 72 h [7]: 407 µg/mL (≈ 996 µM)
- inhibition (INH) (Coxsackievirus B5 [8]): <50%
- CC50 at 72 h [9]: 370 µg/mL (≈ 904 µM)
- inhibition (INH) (Enterovirus [10]): <50%
- CC50 at 72 h [11]: 332 µg/mL (≈ 811 µM)

SMILES: FC(F)(F)c1ccc(/C=N/c2sc3c(c2-c2nc4ccccc4s2)CCCC3)cc1
- inhibition (Influenza A virus [1]): Active
- inhibition (unidentified adenovirus [2]): Active
- inhibition (Coxsackievirus B5 [3]): Active
- inhibition (Enterovirus [4]): Active
- inhibition (INH) (Influenza A virus [5]): <50%
- inhibition (INH) (unidentified adenovirus [6]): <50%
- CC50 at 72 h [7]: 368 µg/mL (≈ 833 µM)
- inhibition (INH) (Coxsackievirus B5 [8]): <50%
- CC50 at 72 h [9]: 361 µg/mL (≈ 816 µM)
- inhibition (INH) (Enterovirus [10]): <50%
- CC50 at 72 h [11]: 250 µg/mL (≈ 566 µM)

SMILES: Fc1ccccc1/C=N/c1sc2c(c1-c1nc3ccccc3s1)CCC2
- inhibition (Influenza A virus [1]): Active
- inhibition (unidentified adenovirus [2]): Active
- inhibition (Coxsackievirus B5 [3]): Active
- inhibition (Enterovirus [4]): Active
- inhibition (INH) (Influenza A virus [5]): <50%
- inhibition (INH) (unidentified adenovirus [6]): <50%
- CC50 at 72 h [7]: 355 µg/mL (≈ 938 µM)
- inhibition (INH) (Coxsackievirus B5 [8]): <50%
- CC50 at 72 h [9]: 394 µg/mL (≈ 1040 µM)
- inhibition (INH) (Enterovirus [10]): <50%
- CC50 at 72 h [11]: 270 µg/mL (≈ 713 µM)

SMILES: O=[N+]([O-])c1ccc(/C=N/c2sc3c(c2-c2nc4ccccc4s2)CCCC3)cc1
- inhibition (Influenza A virus [1]): Active
- inhibition (unidentified adenovirus [2]): Active
- inhibition (Coxsackievirus B5 [3]): Active
- inhibition (Enterovirus [4]): Active
- inhibition (INH) (Influenza A virus [5]): <50%
- inhibition (INH) (unidentified adenovirus [6]): <50%
- CC50 at 72 h [7]: 357 µg/mL (≈ 850 µM)
- inhibition (INH) (Coxsackievirus B5 [8]): <50%
- CC50 at 72 h [9]: 454 µg/mL (≈ 1080 µM)
- inhibition (INH) (Enterovirus [10]): <50%
- CC50 at 72 h [11]: 316 µg/mL (≈ 754 µM)
